According to ChEMBL document CHEMBL5500386, “Design, synthesis and bioactivity evaluation of 4-hydroxycoumarin derivatives as potential anti-inflammatory agents against acute lung injury and colitis” (Eur J Med Chem, 2024):
Activity calls are given as the source filed them. No cut-off for these calls is given here.

Assays:
THP-1 = experiment: Antiinflammatory activity in LPS-induced human THP-1 cells assessed as inhibition of IL-6 production pretreated for 30 mins followed by LPS stimulation and measured after 24 hrs by ELISA; type: functional, cell-based
Outline: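 Cells pretreated 30 min with a gradient of concentrations (2.5–10 μM range) or DMSO, then given LPS 0.5 μg/mL for 24 h. IL-6 in medium measured by ELISA and normalised to living cell number by MTT. Expressed as % of the LPS group, mean ± SEM of triplicates. IC50 taken from the concentration-response.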

[1] = target: Interleukin-1 receptor-associated kinase 1 (Homo sapiens) (UniProt P51617); experiment: Inhibition of IRAK1 (unknown origin) at 10 uM relative to control
Interleukin-1 receptor-associated kinase 1 (Homo sapiens), sequence (P51617 whole entry, looked up): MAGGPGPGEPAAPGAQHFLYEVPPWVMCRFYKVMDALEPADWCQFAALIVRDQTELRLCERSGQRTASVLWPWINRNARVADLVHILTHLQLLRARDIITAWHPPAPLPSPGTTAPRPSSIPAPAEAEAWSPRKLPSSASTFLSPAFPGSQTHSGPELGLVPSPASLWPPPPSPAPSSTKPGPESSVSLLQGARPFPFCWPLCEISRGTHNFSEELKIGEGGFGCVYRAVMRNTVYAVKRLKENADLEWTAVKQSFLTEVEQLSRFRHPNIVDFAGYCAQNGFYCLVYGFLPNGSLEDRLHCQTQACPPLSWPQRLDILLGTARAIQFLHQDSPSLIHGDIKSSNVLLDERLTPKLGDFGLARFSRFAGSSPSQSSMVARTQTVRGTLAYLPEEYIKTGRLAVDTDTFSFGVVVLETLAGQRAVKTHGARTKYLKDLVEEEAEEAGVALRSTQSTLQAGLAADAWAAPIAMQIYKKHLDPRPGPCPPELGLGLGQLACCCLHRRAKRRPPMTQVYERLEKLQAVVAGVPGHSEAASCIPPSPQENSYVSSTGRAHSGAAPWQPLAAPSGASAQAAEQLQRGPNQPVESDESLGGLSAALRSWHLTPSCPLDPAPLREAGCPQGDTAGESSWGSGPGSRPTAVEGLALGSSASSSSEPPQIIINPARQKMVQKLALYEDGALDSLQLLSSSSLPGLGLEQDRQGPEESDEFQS

[2] = target: T1, Inhibitor of nuclear factor kappa-B kinase subunit beta (Homo sapiens) (UniProt O14920); experiment: Inhibition of IKKbeta (unknown origin) at 10 uM relative to control
T1 sequence (whole entry): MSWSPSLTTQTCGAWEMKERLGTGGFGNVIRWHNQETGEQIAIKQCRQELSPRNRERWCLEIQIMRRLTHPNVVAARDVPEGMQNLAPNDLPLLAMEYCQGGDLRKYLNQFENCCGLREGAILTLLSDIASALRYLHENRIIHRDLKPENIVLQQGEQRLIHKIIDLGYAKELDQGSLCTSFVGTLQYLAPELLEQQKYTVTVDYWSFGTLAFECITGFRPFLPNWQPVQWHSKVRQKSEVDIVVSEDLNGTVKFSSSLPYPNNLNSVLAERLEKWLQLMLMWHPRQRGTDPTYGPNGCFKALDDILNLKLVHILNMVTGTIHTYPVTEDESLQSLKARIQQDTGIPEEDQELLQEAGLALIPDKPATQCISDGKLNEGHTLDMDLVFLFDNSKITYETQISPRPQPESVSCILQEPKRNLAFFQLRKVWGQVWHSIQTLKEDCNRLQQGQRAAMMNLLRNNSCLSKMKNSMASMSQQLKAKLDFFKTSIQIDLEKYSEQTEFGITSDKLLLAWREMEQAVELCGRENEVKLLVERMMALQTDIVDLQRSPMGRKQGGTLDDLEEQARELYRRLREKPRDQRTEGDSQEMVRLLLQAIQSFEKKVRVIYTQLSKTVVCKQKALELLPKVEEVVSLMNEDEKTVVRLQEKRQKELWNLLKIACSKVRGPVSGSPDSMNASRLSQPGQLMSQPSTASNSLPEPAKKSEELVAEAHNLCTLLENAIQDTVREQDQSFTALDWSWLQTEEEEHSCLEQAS

Mus musculus [3] = experiment: Protection against LPS-induced C57BL/6 mouse model of acute lung injury assessed as reduction in IL-6 level in BALF at 20 mg/kg, po administered 3 times for every 12 hrs followed by LPS stimulation at 5 mg/kg and measured after 6 hrs by ELISA; type: functional, organism-based; details: time 30.0 hrs
Outline: (§1)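 C57BL/6 mice, 6 per group. Gavaged at 20 mg/kg three times at 12 h intervals; controls received saline, and dexamethasone 20 mg/kg served as reference. After the last dose, LPS 5 mg/kg given intratracheally. At 6 h, blood collected for serum IL-6 by ELISA. Left lung lavaged with 3 × 200 μL saline, and BALF assayed for IL-6, total protein and neutrophil count. Mean ± SEM, n = 6.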

Mus musculus [4] = experiment: Protection against LPS-induced C57BL/6 mouse model of acute lung injury assessed as reduction in IL-6 level in serum at 20 mg/kg, po administered 3 times for every 12 hrs followed by LPS stimulation at 5 mg/kg and measured after 6 hrs by ELISA; type: functional, organism-based; details: time 30.0 hrs; outline: as §1
Mus musculus [5] = experiment: Protection against LPS-induced C57BL/6 mouse model of acute lung injury assessed as reduction in thickening of the alveolar septum at 20 mg/kg, po administered 3 times for every 12 hrs followed by LPS stimulation at 5 mg/kg and measured after 6 hrs by immunohistochemical staining based analysis; type: functional, organism-based; details: time 30.0 hrs
Outline: (§2)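 LPS-induced ALI in C57BL/6 mice: 20 mg/kg orally three times at 12 h intervals, then intratracheal LPS 5 mg/kg, lungs taken at 6 h. F4/80 IHC: xylene deparaffinisation, citrate pH 6 retrieval for 25 min, primary antibody at 4 °C for 12 h, secondary 1:2000, DAB and hematoxylin. Viewed at ×20.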

Mus musculus [6] = experiment: Protection against LPS-induced C57BL/6 mouse model of acute lung injury assessed as reduction in immune markers at 20 mg/kg, po administered 3 times for every 12 hrs followed by LPS stimulation at 5 mg/kg and measured after 6 hrs by immunohistochemical staining based analysis; type: functional, organism-based; details: time 30.0 hrs; outline: as §2
[7] = Acute toxicity in male ICR mouse assessed as reduction in body weight at 500 to 1000 mg/kg, po administered daily and measured on day 1; type: organism-based; details: in vivo, 24 h, dose 500-1000 mg/kg, time 1 day
Outline: (§3)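 Male ICR mice (8 weeks, 30 g ± 2 g), acclimatised 1 week, randomised into 1000 mg/kg, 500 mg/kg and untreated control groups (n = 24 total). Dosed by daily gavage, compound dissolved in 0.5 % DMSO then added to normal saline. Body weight and behaviour recorded daily. Euthanised after 10 days; heart, liver, spleen, lung and kidney examined by H&E staining.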

[8] = Acute toxicity in male ICR mouse assessed as histopathological changes in spleen at 500 to 1000 mg/kg, po administered daily for 10 days by H and E staining based analysis; type: organism-based; details: in vivo, 240 h, dose 500-1000 mg/kg, time 10 day; outline: as §3
[9] = Cmax in male Sprague-Dawley rat at 1 mg/kg, iv measured upto 24 hrs by triple quadrupole mass spectrometric analysis; type: ADME, organism-based; details: in vivo
Outline: (§4)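 Male SD rats (8 weeks, 200 g ± 20 g), n = 3 per route. Oral: 10 mg/kg by gavage in 0.05 % DMSO/normal saline, tail-vein blood at 13 times from 10 min to 24 h. IV: 1 mg/kg tail vein in 5 % DMSO/30 % PEG400/65 % saline, 14 samples from 5 min to 24 h. Heparinised plasma precipitated with acetonitrile containing internal standard. Non-compartmental analysis on mean concentrations.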

[10] = AUC (0 to infinity) in male Sprague-Dawley rat at 1 mg/kg, iv measured upto 24 hrs by triple quadrupole mass spectrometric analysis; type: ADME, organism-based; details: in vivo; outline: as §4
[11] = Cmax in male Sprague-Dawley rat at 10 mg/kg, po measured upto 24 hrs by triple quadrupole mass spectrometric analysis; type: ADME, organism-based; details: in vivo
[12] = AUC (0 to t) in male Sprague-Dawley rat at 10 mg/kg, po measured upto 24 hrs by triple quadrupole mass spectrometric analysis; type: ADME, organism-based; details: in vivo; outline: as §4
[13] = Half life in male Sprague-Dawley rat at 10 mg/kg, po measured upto 24 hrs by triple quadrupole mass spectrometric analysis; type: ADME, organism-based; details: in vivo; outline: as §4
[14] = Oral bioavailability in male Sprague-Dawley rat at 10 mg/kg measured upto 24 hrs by triple quadrupole mass spectrometric analysis; type: ADME, organism-based; details: in vivo; outline: as §4
[15] = tested on: TGF-beta-activated kinase 1 (MAP3K7); experiment: Inhibition of TAK1 (unknown origin) at 10 uM relative to control; details: Homo sapiens

CC(=O)N1CCN(CCOc2cc(=O)oc3ccccc23)CC1
IC50 (THP-1): 6.51 µM | Activity (THP-1; time 24.5 hrs): Dose-Dependent Effect | inhibition [1]: 48.1% | inhibition [2]: -9.11% | Activity (Mus musculus [3]): Active | Activity (Mus musculus [4]): Active | Activity (Mus musculus [5]): Active | Activity (Mus musculus [6]): Active | Activity [7]: Toxic | Activity [8]: Non-Toxic | Cmax [9]: 2030 ng/mL | AUC(0-inf) [10]: 1020 ng·h/mL | Cmax [11]: 1010 ng/mL | AUC(0-t) at 24 h [12]: 2670 ng·h/mL | half-life [13]: 2.36 h | bioavailability [14]: 28.7% | inhibition [15]: 1.05%
